# Screening results as filed in PubChem.
# S100A4 MyoIIA = inhibitors of human S100A4 binding to myosin IIA peptide; AID 652163; 360,000 compounds, 0.14% hits; S100A4/TAMRA-MyoIIA peptide fluorescence polarization; inhibition, % at 10.7 µM; P26447;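 active = mean inhibition of at least 70% across replicates, with every replicate also reaching that level; inconclusive = mean inhibition reaches 70% but some replicates fall short; inactive = mean inhibition below 70%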
# Target sequence (P26447 whole entry, looked up): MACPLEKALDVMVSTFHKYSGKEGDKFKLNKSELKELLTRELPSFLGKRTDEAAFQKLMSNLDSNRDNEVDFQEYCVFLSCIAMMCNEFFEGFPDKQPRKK
#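 Material: human S100A4 monomer with TAMRA-labelled myosin IIA peptide; buffer or medium: HEPES pH 7.2 with CaCl2, KCl, NaCl, DTT, Triton; compound dosing: one concentration per compound; schedule: 5 min incubation before reading; benchmarks: neutral control DMSO, positive control TFP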
# ERAP1 HTS inh = inhibitors of human ERAP1 aminopeptidase. inhibition, % at 10.7 µM. Q9NZ08. AID 652197. 340,000 compounds, 0.15% hits. recombinant ERAP1, Leu-AMC fluorescence, 60 min;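 active = mean replicate inhibition of at least 30%, or all replicates individually reaching that 30% level; inactive = mean below 30% and not every replicate reaching it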
# E-sel inducer = induces E-selectin expression in human endothelial cells; P16581; HUVEC E-selectin immunofluorescence imaging; normalized: neutral wells 0, TNF-alpha wells 100; activation, % at 7.58 µM; 260,000 compounds, 0.37% hits; AID 686992;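 active = mean E-selectin-positive cell signal at least 10% of the positive control, reached in at least 60% of replicates, without over 20% cell loss; inconclusive = no rule given, readout overlaps actives, possibly toxicity-flagged; inactive = the rest, including those meeting only one limit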
#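 Material: HUVEC primary endothelial cells; Amount: 3,000 cells per well; Dosing: single concentration; Medium: EGM-2 growth medium on 0.1% gelatin-coated wells; Read-out basis: percent E-selectin-positive cells; Signal: immunofluorescence imaging; Control set: TNF-alpha, DMSO.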
# rRNA inh HTS = selective bacterial rRNA inhibition in E. coli; 350,000 compounds, 1.6% hits; GFP signal change (wild-type ribosome), % (concentration not given with the values); AID 720706; E. coli WT GFP vs humanized-ribosome RFP mutants, fluorescence, 24 h; stronger effect = lower value; DMSO median 0, no signal -100;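 active = significant combined selectivity score with lowered wild-type GFP, culture density cut under 30%, mutant RFP and density less affected; inactive = any of these conditions unmet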
# SIRT5 inh = blocks human SIRT5 desuccinylation of peptide | Q9NXA8 | Purified SirT5, succinyl-peptide AMC, trypsin-coupled fluorescence | inhibition, % at 15 µM | 330,000 compounds, 1.1% hits | AID 652115; in the data active = inhibition above about 15%; inconclusive = no clear call, values can overlap the other calls
# Target sequence (Q9NXA8 whole entry, looked up): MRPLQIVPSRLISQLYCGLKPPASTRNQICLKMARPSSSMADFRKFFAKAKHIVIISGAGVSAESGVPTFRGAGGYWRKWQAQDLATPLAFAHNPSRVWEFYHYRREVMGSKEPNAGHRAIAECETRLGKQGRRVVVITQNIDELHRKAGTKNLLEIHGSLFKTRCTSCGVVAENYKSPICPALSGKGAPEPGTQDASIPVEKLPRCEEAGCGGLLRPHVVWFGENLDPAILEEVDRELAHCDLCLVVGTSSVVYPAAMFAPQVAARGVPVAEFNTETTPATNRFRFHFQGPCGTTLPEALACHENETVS
# MLL AF4-AF9 inh = inhibitors of human MLL-AF4/AF9 interaction | inhibition, % at 10 µM | AID 651704 | 350,000 compounds, 0.47% hits | AlphaScreen, biotin-AF4 peptide binding to FLAG-AF9 | P42568;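 active = every replicate reaching a set inhibition limit, whatever the replicate mean, cut at about 25% in these data; inconclusive = mean inhibition reaches that limit but some replicates miss it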
# AID977621 = wild-type E. coli growth inhibition versus H69 humanized strain – H69 mutant RFP, wild-type GFP, cherry-pick, dose response; shares compounds with rRNA inh HTS; fluorescence, 24 h; activity change, negative = inhibition at 50 µM; 1,900 tested, under 10 active; AID 977621;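 active = Wild-type ribosome reporter drop at least double the humanized mutant ribosome reporter drop, growth loss under a set limit; inconclusive = no clear call, values can overlap the other calls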;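 also: wild-type GFP and H69 mutant RFP strains grown together 50/50 in each well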
# AID977628 = growth of wild-type and h24-humanized E. coli strains – h24 mutant RFP vs wild-type GFP, cherry-pick, dose response; shares compounds with rRNA inh HTS; E. coli WT GFP strain growth, fluorescence, 24 h; activity change, negative = inhibition at 50 µM; 1,900 tested, under 10 active; AID 977628;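 active = compound lowering the normal-ribosome reporter at least twice as much as the humanized-ribosome reporter, growth loss under a set limit; inconclusive = no clear call, values can overlap the other calls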;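 also: wild-type GFP and h24 humanized RFP strains co-cultured 1 to 1 per well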
# Hits are given with their value; - = inactive; ? = inconclusive; . = no result given. Sampled rows, rich in hits. Any-hit rate of the full collection: about 3.4%.
SMILES,S100A4 MyoIIA,ERAP1 HTS inh,E-sel inducer,rRNA inh HTS,SIRT5 inh,MLL AF4-AF9 inh,AID977621,AID977628
CSc1ccccc1C(=O)NCCc1ccc(S(=O)(=O)N2CCCCC2)cc1,-,-,.,-21.4,-,-,.,-
CC(=O)N1[C@@H](CO)[C@H](c2ccccc2)C12CN(C(=O)c1ccc3c(c1)OCO3)C2,-,-,-,-,-,-,.,.
CC1(C)Cc2c(c(N3CCOCC3)nc3sc(C(N)=O)c(N)c23)CO1,-,-,.,-,-,-,.,.
C[C@H](CO)N1C[C@H](C)[C@H](CN(C)C(=O)Nc2ccc(C(F)(F)F)cc2)Oc2ncc(/C=C/c3ccccc3)cc2C1=O,-,-,-,-,-,-,.,.
CSc1nnnn1-c1ccc(Cl)cc1,-,-,-,-32,.,-,-,-
COc1ccc(C#Cc2cnc3c(c2)C(=O)N([C@H](C)CO)C[C@H](C)[C@@H](CN(C)C(=O)c2ccccc2F)O3)cc1,-,-,-,-,-,-,.,.
CCOC(=O)Cc1csc(SCC(=O)Nc2cc(C)ccc2OC)n1,-,-,-,-24,-,-,.,?
O=C1CSC(c2cccnc2)N1Cc1ccc(Cl)c(Cl)c1 (centres undefined),-,-,.,-34.5,-,.,.,-
O=C(Nc1cccc(F)c1)N1C[C@@H]2[C@H](c3ccccc31)[C@H](CO)N2C(=O)Cc1ccccn1,-,-,-,-18,-,-,-,-
O=C(c1cc(S(=O)(=O)N2CCOCC2)ccc1Cl)N1CCc2ccccc2C1,-,-,.,-20,-,-,-,-
C[C@@H]1CN([C@@H](C)CO)C(=O)c2cc(C#CC3CC3)cnc2O[C@H]1CN(C)C(=O)c1ccncc1,.,.,-,-,.,.,.,.
C[C@@H]1CCCCO[C@@H](CN(C)Cc2ccccc2)[C@H](C)CN([C@H](C)CO)C(=O)c2cc(NC(=O)Nc3ccccc3)ccc2O1,-,-,.,-,-,-,.,.
CCC(=O)N1[C@H](CO)[C@@H]2c3ccccc3N(C(=O)Nc3ccc(Cl)cc3)C[C@@H]21,-,-,-,-22,-,-,-,.
Cc1ccc(NC(=O)C[n+]2cc(-c3ccccc3)n3c2CCC3)c(C)c1,-,-,-,-21,-,-,?,?
Cc1cccc(N(C(=O)CNC(=O)c2ccco2)C(C(=O)NC2CCCCC2)c2cccnc2)c1 (centres undefined),-,-,-,-,-,-,.,.
C[C@@H]1CN([C@@H](C)CO)C(=O)c2cc(N(C)C)ccc2O[C@H]1CN(C)C(=O)Nc1ccc(F)cc1,-,-,.,-,-,-,.,.
CC(C)(CC(=O)O)CC(=O)O,-,-,-,-,-,-,.,.
O=C(O)CSc1nc2ccccc2n1C1CCCCC1,-,-,-,-22,-,-,-,.
C[C@H](NC(=O)[C@@H]1[C@@H](CO)[C@@H]2Cn3c(ccc(C4=CCCC4)c3=O)[C@@H]2N1C)c1ccccc1,-,-,-,-,-,-,.,.
O=C(C[C@H]1C[C@H]2c3cc(NC(=O)Cc4ccncc4)ccc3O[C@H]2[C@@H](CO)O1)NCc1ccccc1,-,-,-,-,-,-,.,.
Cc1ccccc1COc1ccc(-c2nn[nH]n2)cc1,-,-,.,-25.4,-,-,?,.
Cc1cc(C)c(C#N)c(SCCS(=O)(=O)c2ccc(Cl)cc2)n1,-,.,-,-,-,-,.,.
Cc1ccc(-c2ccc(C3[C@H]4CNC[C@@H]3N4Cc3nccs3)cc2)cc1 (some centres undefined),-,.,-,-,-,-,.,.
CCCN1[C@H](CO)[C@H](c2ccc(C3=CCCCC3)cc2)[C@@H]1CNC(=O)COC,-,-,-,-,-,-,.,.
CC/C(C)=C1/NC(=O)NC1=O,-,-,-,-,.,-,.,.
SMILES,S100A4 MyoIIA,ERAP1 HTS inh,E-sel inducer,rRNA inh HTS,SIRT5 inh,MLL AF4-AF9 inh,AID977621,AID977628
COc1ccc(-c2cnc3c(c2)C(=O)N([C@@H](C)CO)C[C@@H](C)[C@@H](CN(C)C(=O)Cc2ccncc2)O3)cc1,-,-,-,-,-,-,.,.
O=C(C[n+]1ccn(-c2ccccc2)c1)c1ccc([N+](=O)[O-])cc1,-,-,-,-22,-,-,.,-
CC(=O)c1c(C)nn(CC(O)COc2ccc3c(c2)CCC3)c1C (centres undefined),-,-,.,-22,-,-,-,.
CO[C@H]1CN(C)C(=O)c2ccc(NC(=O)C3CC3)cc2OC[C@H](C)N(C(=O)c2cnccn2)C[C@@H]1C,-,-,-,-,-,-,.,.
CC(=O)c1ccc(OCC(=O)Nc2ccc3c(c2)CCC3)cc1,-,-,-,-26,-,-,-,-
Cc1noc(C)c1NC(=O)N(C)C[C@@H]1OCCCC[C@@H](C)Oc2ccc(NC(=O)Nc3ccc(F)cc3)cc2C(=O)N([C@@H](C)CO)C[C@H]1C,-,-,-,-,-,-,.,.
C[C@H]1CN([C@@H](C)CO)C(=O)c2cccc(N(C)C)c2O[C@@H]1CN(C)Cc1ccc2c(c1)OCO2,-,-,-,-,-,-,.,.
O=C(COC(=O)C1CC1)Nc1nc(-c2ccc(F)c(F)c2)cs1,-,-,-,-24.0,-,-,-,.
O=C(COc1ccc2c(c1)OCO2)Nc1ccccc1F,-,-,.,-,-,-,.,.
C/C=C/c1ccc([C@H]2[C@@H](CO)N(C(=O)CC)[C@@H]2CNC(=O)CC2CC2)cc1,.,.,-,-,.,.,.,.
COc1ccc(S(=O)(=O)N(C)C[C@H]2Oc3cc(C#CC4CCCC4)ccc3S(=O)(=O)N([C@H](C)CO)C[C@H]2C)cc1,-,-,-,-,-,-,.,.
O=S(=O)(Nc1cccc2ccccc12)c1ccccc1F,-,-,.,-,-,-,.,.
Cc1ccc(S(=O)(=O)N[C@@H]2C=C[C@@H](CC(=O)O)O[C@@H]2CO)cc1,-,-,-,-,-,-,.,.
C[C@@H]1CN([C@H](C)CO)C(=O)Cc2cc(N(C)C)ccc2O[C@H]1CN(C)Cc1ccc(C(=O)O)cc1,-,-,-,-,.,-,.,.
CC(C)(C)CC(=O)NCCc1csc(-c2ccccc2)n1,-,-,-,-16,-,-,-,?
CCN=C1NN=C(c2ccc(C)cc2)CS1,-,-,.,-23,-,-,-,-
O=C(NCCc1ccccc1)c1ccc(S(=O)(=O)N2CCCCC2)cc1,-,-,-,-,.,-,.,.
O=C(Nc1nc(-c2ccc3ccccc3c2)cs1)C1CCN(S(=O)(=O)c2cccs2)CC1,-,-,-,-15,-,-,-,-
Cn1nc(C(=O)NNC(=O)COc2ccccc2)c2ccccc2c1=O,-,-,-,-,-,-,.,.
O=C(O)CCN(Cc1ccccc1)S(=O)(=O)c1ccccc1Cl,-,-,-,-20,-,-,-,.
O=C(COC(=O)c1n[nH]c2ccccc12)Nc1cccc(S(=O)(=O)N2CCOCC2)c1,-,-,-,-25.3,-,-,-,-
